# Compounds with a hit are over-represented: about 4.1% of the library has one in this group of screens.
# H9c2 TAG inh: inhibitors of triacylglycerol accumulation | H9c2 cells, Nile Red lipid (TAG) fluorescence; cells loaded with 200 µM oleic acid | inhibition, % at 12.5 µM | 0.66% of 230,000 active | AID 651582;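 active = pattern-corrected inhibition of lipid staining of at least 50% with the nuclear-stain viability signal not falling by more than 50%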;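 also: 0% = DMSO wells and 100% = triacsin C control wells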
# AHR activator: activates the human aryl hydrocarbon receptor. activation, % at 5 µM. AHR-responsive luciferase reporter cells, luminescence. P35869. AID 2796. 2.5% of 320,000 active; in the data active = activation above about 47%;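 also: 0% = vehicle wells and 100% = reference agonist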
# Target sequence (P35869 whole entry, looked up): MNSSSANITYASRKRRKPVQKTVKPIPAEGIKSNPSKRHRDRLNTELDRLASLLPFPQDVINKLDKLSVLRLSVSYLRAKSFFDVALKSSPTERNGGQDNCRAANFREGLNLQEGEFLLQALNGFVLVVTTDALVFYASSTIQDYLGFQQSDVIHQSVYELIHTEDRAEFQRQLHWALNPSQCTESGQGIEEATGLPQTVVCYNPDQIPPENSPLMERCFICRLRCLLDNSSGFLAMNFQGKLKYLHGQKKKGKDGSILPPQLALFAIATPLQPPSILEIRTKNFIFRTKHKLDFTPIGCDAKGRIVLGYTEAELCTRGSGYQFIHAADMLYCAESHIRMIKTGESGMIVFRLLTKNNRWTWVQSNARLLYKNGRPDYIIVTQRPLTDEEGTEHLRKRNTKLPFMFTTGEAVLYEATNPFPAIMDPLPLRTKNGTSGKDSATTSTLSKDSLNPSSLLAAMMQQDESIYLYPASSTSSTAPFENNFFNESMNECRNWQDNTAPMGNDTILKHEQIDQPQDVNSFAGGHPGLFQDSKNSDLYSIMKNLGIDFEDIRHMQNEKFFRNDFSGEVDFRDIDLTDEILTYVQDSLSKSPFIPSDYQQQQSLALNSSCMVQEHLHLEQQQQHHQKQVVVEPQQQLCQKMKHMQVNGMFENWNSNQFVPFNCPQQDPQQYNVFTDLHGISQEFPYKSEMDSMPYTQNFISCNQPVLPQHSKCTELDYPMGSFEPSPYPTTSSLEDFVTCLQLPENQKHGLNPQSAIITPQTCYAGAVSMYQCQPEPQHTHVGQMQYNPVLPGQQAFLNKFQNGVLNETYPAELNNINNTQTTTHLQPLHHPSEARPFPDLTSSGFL
# TbMetRS inhib: blocks T. brucei methionyl-tRNA synthetase activity | purified T. brucei MetRS, ATP depletion, Kinase-Glo luminescence | inhibition, % at 11.9 µM | 0.4% of 360,000 active | AID 624268;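 active = inhibition above a per-plate cutoff of the control wells' mean inhibition plus 3 SD, cut at about 5.5% in these data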;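 also: 0% = DMSO wells median and 100% = median of wells with control inhibitor compound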
#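 assay system = parasite MetRS enzyme | timing = 15 min preincubation, 2 h reaction, all 25 °C | evaluation = percent inhibition relative to median high and low control wells | medium = HEPES buffer containing pyrophosphatase, BSA, spermine, DTT | compound = single dose, 11.9 µM final nominal, 0.9% final DMSO | detection = Kinase-Glo luminescence, ATP depletion format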
# Efflux pump inh: inhibitors of Candida antifungal efflux pumps expressed in yeast; 0.44% of 330,000 active; S. cerevisiae Candida pump triplex, Nile Red efflux; inhibition, % at 10 µM;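 active = plate passing quality check with inhibition over a set limit, or well fluorescence over plate mean plus 4 SD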;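 also: Nile Red retained in pooled yeast measured as flow cytometry median fluorescence; 0% = buffer negative control and 100% = Enniatin B positive control; higher means more Nile Red kept so more efflux inhibition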
# SMARCA2 activ: increases SMARCA2 function in MMTV reporter cells; AID 652017; activation, % at 9.1 µM; MG213 cells, MMTV-luciferase reporter, dexamethasone, overnight; 1% of 370,000 active; in the data active = activation above about 7.8%;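 also: 0% = vehicle wells and 100% = reference activator wells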
# Numbers without * were called inactive; · = not tested or not shown.
SMILES,H9c2 TAG inh,AHR activator,TbMetRS inhib,Efflux pump inh,SMARCA2 activ
CN1Cc2nnn(Cc3ccccc3)c2-c2cc(F)ccc2S1(=O)=O,·,·,·,·,2
O=c1c2[nH]c3ccc(F)cc3c2nc2n1CCCS2,25,71*,-1,0,-5
Cc1ccccc1CSCCNC(=O)Nc1ccccc1,·,-6,5,0,2
c1ccc(-n2cnc3ccccc32)nc1,0,6,-2,0,-2
Cc1ccc(S(=O)(=O)N/N=C/c2c[nH]c3ccccc23)cc1,-15,12,0,0,-5
C=CCn1c(COc2ccc(Cl)cc2)nnc1SCC(=O)c1ccccc1,·,·,·,·,-4
Cc1nc2c(c(C)c1C#N)C(=O)c1ccccc1-2,2,72*,0,0,1
O=C(OCc1nc2ccccc2c(=O)[nH]1)c1cccs1,-2,55*,0,0,-1
O=C(Nc1ccccc1C(=O)Nc1ccc2c(c1)OCO2)c1ccco1,37,47*,-2,0,2
COCc1cc(=O)[nH]c(Nc2nc3ccc(C)cc3o2)n1,12,48*,-1,0,3
CCn1c(Cl)c(C=O)s/c1=N\S(=O)(=O)c1ccccc1,85*,-1,-1,0,-12
COc1ccccc1-c1nnc(N)s1,6,1,-1,0,0
O=C(/C=C/c1ccc2c(c1)OCO2)Nc1nncs1,4,89*,0,0,6
Nc1c(C(=O)O)cnc2c(-c3ccc(Cl)cc3)cnn12,7,98*,-1,0,3
O=C(NN1C(=O)c2cc(Br)ccc2NC1c1cc(Br)cc(Br)c1O)c1ccncc1 (stereo unspecified),2,56*,1,0,-1
NC(Cc1ccc(O)cc1)C(=O)NN=Cc1ccccc1O (stereo unspecified),·,·,·,·,4
CC(=O)Cc1cc(O)c2ccccc2c1OC(=O)c1ccc(Br)cc1,32,69*,-1,0,-3
N#Cc1ccc(OCC(=O)Nc2nc(-c3cccnc3)cs2)cc1,-12,49*,0,0,-3
Cn1nc(-c2ccccc2)nc1-c1ccccc1,14,48*,0,0,5
COC(=O)c1[nH]c2ccc(F)cc2c1NC(=O)C1=COCCO1,0,23,0,0,-1
CCCCOCCCNC(=O)C[C@H]1C[C@@]2(C(=O)OC)C(=C[C@H](C3CCCC3)O[C@@H]2C)N(Cc2ccco2)C1=O,·,·,·,·,-2
CCOCCCn1c(SCC(=O)NCc2ccc3c(c2)OCO3)nc2ccccc2c1=O,·,70*,-1,1,1
CC(=O)N(C(C)=O)c1nc(-c2ccccc2)cn1/N=C/c1cccc([N+](=O)[O-])c1,5,49*,0,0,0
C/C(=N\NC(=O)C(=O)Nc1cccc(Cl)c1C)c1ccncc1,·,-1,0,-6,7
O=C1Nc2ccc(Br)cc2C12NNc1ccccc1O2 (stereo unspecified),-78,60*,1,1,2
SMILES,H9c2 TAG inh,AHR activator,TbMetRS inhib,Efflux pump inh,SMARCA2 activ
O=[N+]([O-])c1ccccc1C1Nc2cccc3cccc(c23)N1,-3,75*,0,0,6
Cc1cc(N2CCN(c3ccccc3F)CC2)nc2cc(O)ccc12,-4,17,-1,0,3
O=C(NC1CCCCN(Cc2cccc(Cl)c2)C1=O)c1cccs1 (stereo unspecified),·,·,·,·,-6
COc1ccc(NC(=O)c2cc3ccccc3cc2OC)cc1OC,·,5,-1,0,1
COc1cc([N+](=O)[O-])ccc1NC(=O)c1cccc(NC(=O)C(C)C)c1,·,47*,0,0,-4
O=C(c1ccccc1)n1ccn(-c2ccccc2)c1=S,-6,51*,0,0,-1
COc1ccc(-n2c(SCC(=O)Nc3cccc4ccccc34)nnc2-c2ccco2)cc1,·,·,·,·,1
CCc1ccc(CNC(=O)CCn2nc(C)c3c(C)n(-c4ccccc4)nc3c2=O)cc1,·,2,-1,0,0
C(=N\Nc1nc2ccccc2s1)/c1cccs1,·,76*,0,0,1
CC1CCCN(CCCNS(=O)(=O)c2cc3c(cc2Br)CCN3C(=O)C2CC2)C1 (stereo unspecified),·,·,·,·,1
CSc1ccccc1C(=O)Nc1nc2ccccc2c(=O)[nH]1,9,4,-1,0,7
CC1CCC2(CCC(=O)N2CCCOC(=O)Nc2cccc(C(F)(F)F)c2)CC1 (stereo unspecified),·,·,·,·,-4
O=C(Cn1cnc2ccccc2c1=O)N1CCN(C(=O)C2CCCO2)CC1 (stereo unspecified),·,·,·,·,-5
CCn1c(=N)n(CC(=O)c2ccc(OC)cc2)c2ccccc21,33,66*,1,0,1
NC(=O)N=Nc1c(O)[nH]c2c(Br)cc(Br)cc12,·,50*,·,0,·
COc1cccc(NC(=O)C(=O)NCc2ccncc2)c1,·,53*,0,0,0
O=C(NCCc1ccccc1)OCc1cn(Cc2ccc(F)c(F)c2)nn1,·,·,·,·,-2
CCN(CC)CCNC(=O)c1c(C)n(-c2ccccc2)c2cc(Br)c(OC)cc12,69*,1,-1,0,-1
COc1ccc(C=NNC(=O)c2ccncc2)cc1,·,·,·,·,-6
C[C@H](CO)N1C[C@H](C)[C@@H](CN(C)C(=O)C2CC2)OCc2cn(nn2)CCCC1=O,·,·,·,·,-1
CCc1cc2c(=O)c(-c3cscn3)coc2cc1O,14,74*,-1,0,6
COC(=O)C[C@@H]1CC[C@@H]2[C@H](COc3ccc(NC(=O)c4cccc(OC)c4)cc3C(=O)N2C)O1,·,·,·,·,-2
COc1ccccc1-c1cc(-c2ccc(O)cc2)nc(N)c1C#N,·,62*,0,1,-4
Cc1cccc(N=C2NC(=O)S/C2=C\c2ccco2)c1,11,68*,-1,0,0
COc1ccccc1OCCn1cc(/C=N/NC(N)=S)c2ccccc21,21,69*,0,0,-2
SMILES,H9c2 TAG inh,AHR activator,TbMetRS inhib,Efflux pump inh,SMARCA2 activ
C=CCc1c(C)nc2cc(-c3ccc(C)cc3)[nH]n2c1=O,2,50*,0,0,5
Nc1nc(CCl)nc(Nc2cccc3ccccc23)n1,81*,14,0,0,-12
CCN1CC=C2C(C#N)=C(N)C(C#N)(C#N)C(CCc3ccccc3)C2C1 (stereo unspecified),-15,47,-1,0,2
COC(=O)[C@]12C[C@H](CC(=O)N3CCCC3)C(=O)N(Cc3cccc4ccccc34)C1=C[C@H](C(C)C)O[C@@H]2C1CC1,·,·,·,·,-2
Cc1nn(-c2ccccc2)c2c1C(c1cccs1)C(C#N)=C(N)O2 (stereo unspecified),16,55*,-1,0,·
O=C(Nc1ccc2c(c1)OCO2)c1ccc(=O)[nH]n1,0,78*,-1,0,2

# Screening data (PubChem BioAssay)
